A short description of assay [1]: reduced viability of SK-BR-3 breast cancer cells – cell-based, 24 h, human, pilot screen (AID 572;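 active means viability at or below 10% of carrier control in both of two separate runs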;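 further: compound exposure lasted between 18 and 24 h rather than exactly 24 h; 100% = carrier-treated control wells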). The following applies: SK-BR-3 viability, CellTiter-Glo luminescence, at 10 µM, stronger effect = lower value. For orientation: Cellular ATP, detected with luciferase, serves as a proxy for viable cell number.
The nature of assay [2]: HUVEC growth inhibition – cell-based, human, primary screen (AID 575;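 active means viability at or below 30% in both replicate assays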;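 further: 100% = median of untreated cell wells with 0.1% DMSO on each plate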). The following applies: HUVEC proliferation, CellTiter-Glo luminescence, 72 h; at 10 µM; stronger effect = lower value. Summed up: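 System – primary HUVEC, no more than 12 passages · Medium – Low-serum (2% FBS) EBM, supplemented · Times – 72 h exposure, 37 °C, 5% CO2, 30 min RT equilibration · Measured by – luminescent ATP assay · Read-out – % viability relative to median vehicle-well signal on each plate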

Assay [3] is described as follows: H69AR cell proliferation blockers – human, duplicate replicates, primary screen (AID 580).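 Further: 100% = mean luminescence of untreated wells and 0% = no signal.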 The following applies: H69AR lung tumor cells viability, ATP luminescence, 72 h; at 10 µM; stronger effect = lower value.
Assay [4] can be described thus: MRP1 drug-resistance reversers in H69AR cells – cell-based, doxorubicin co-treatment, pilot screen (AID 601;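 active means viability loss from added drug above about 55%, and viability with drug at most 40%, in both replicates, limit read from the data, passing the limit was not always enough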). The following applies: CellTiter-Glo, 72 h, at 10 µM; for differential viability (reversal): stronger effect = higher value.
The nature of assay [5]: yeast transport mutant growth inhibition pilot in 384-well plates, post-Golgi transport modulator project (AID 636; in the data active means inhibition above about 31%). The following applies: absorbance 615 nm, about 18 h, stronger effect = higher value.
A short description of assay [6]: growth suppression of yeast trafficking mutant, preliminary HTS, modulators of trafficking downstream of Golgi apparatus project, 1536-format plate, OD 615 nm (AID 637; in the data active means inhibition above about 30%). The following applies: yeast transport mutant growth, absorbance 615 nm, 18 h; stronger effect = higher value.
The mark [7] stands for this setting: H69AR cells + 2 uM doxorubicin, measured here: viability with 2 uM doxorubicin, stronger effect = lower value.
Setting [8] is: H69AR cells, compound alone cytotoxicity.

Activity calls are given as the source filed them.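 How the source made its calls, unless noted: active means viability at or under a set limit in both replicates, limit being median viability minus 3 SD (cut at about 48% in these data, passing the limit was not always enough); inconclusive means at or under the limit in just one replicate; inactive means at or above the limit in both replicates.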

Take `Cn1c(=O)c2c(nc(CN3CCCCC3)n2CCCc2ccccc2)n(C)c1=O`: the viability (commonly a read-out of living cells in per cent, often relative to untreated cells) in assay [1] was 122% (inactive); in assay [2] it was 103% (inactive); in assay [3] it was 81.7% (inactive); in assay [4] (setting [7]) it was 81%; in assay [4] (setting [8]), 81.7%. Further, in assay [4] (H69AR cells + 2 uM doxorubicin), the differential viability (reversal) was 0.72% (inactive). In addition, the inhibition (usually the change of the read-out against control, counted positive when it falls) in assay [5] was -1.3% (inactive); in assay [6] it was 6.23% (inactive).

`Nc1ccc(S(=O)(=O)c2ccc(N)cc2)cc1`: the viability in assay [1] is 95% (inactive); in assay [2] it was 85.9% (inactive); in assay [3], 106% (inactive); in assay [4] (setting [7]), 87.1%; in assay [4] (setting [8]), 106%. The differential viability (reversal) in assay [4] (H69AR cells + 2 uM doxorubicin) was 19.4% (inactive). The inhibition in assay [5] is -2.21% (inactive); in assay [6], 5.17% (inactive).

For `CC(=O)OCC(=O)[C@@]1(O)CC[C@H]2[C@@H]3CCC4=CC(=O)C=C[C@]4(C)[C@H]3[C@@H](O)C[C@@]21C`, the viability in assay [1] was 82% (inactive); in assay [2], 91.5% (inactive); in assay [3] it was 91.1% (inactive); in assay [4] (setting [7]) it was 98.2%; in assay [4] (setting [8]), 91.1%. Besides, in assay [4] (H69AR cells + 2 uM doxorubicin), the differential viability (reversal) was -7.15% (inactive). The inhibition is 1.56% (inactive) in assay [5] and -1.83% (inactive) in assay [6].

In the case of `CCCC(OC(=O)CN1C(=O)COc2ccccc21)C(=O)NC1CCCC1` (stereo unspecified), the viability was 63% (inactive) in assay [1]; 107% (inactive) in assay [2]; 91.7% (inactive) in assay [3]; 90.3% in assay [4] (setting [7]); 91.7% in assay [4] (setting [8]). For the same compound, the differential viability (reversal) in assay [4] (H69AR cells + 2 uM doxorubicin) is 1.34% (inactive). Besides, the inhibition was -7.12% (inactive) in assay [5] and 3.09% (inactive) in assay [6].

As to `Cc1cc2c(c(=O)n1C)C(Cc1ccccc1)C(C#N)=C(N)O2` (stereo unspecified), the viability in assay [1] is 95% (inactive); in assay [2], 109% (inactive); in assay [3] it was 95.1% (inactive); in assay [4] (setting [7]) it was 85.6%; in assay [4] (setting [8]), 95.1%. In assay [4] (H69AR cells + 2 uM doxorubicin), the differential viability (reversal) is 9.48% (inactive). In addition, the inhibition in assay [5] was -5.54% (inactive); in assay [6] it was 2.55% (inactive).

For the compound `COc1cccc(N2CCN(CC(=O)c3c[nH]c4ccc(OC)cc34)CC2C)c1` (stereo unspecified), the viability was 104% (inactive) in assay [1]; 83.9% (inactive) in assay [2]; 70.4% (inactive) in assay [3]; 82.1% in assay [4] (setting [7]); 70.4% in assay [4] (setting [8]). Besides, the differential viability (reversal) in assay [4] (H69AR cells + 2 uM doxorubicin) was -11.7% (inactive). The inhibition is -5.33% (inactive) in assay [5] and -1.45% (inactive) in assay [6].

Consider `CCOC(=O)C1CCN(C(=O)COc2ccc(S(=O)(=O)NC(C)C)cc2Cl)CC1`, for which the viability in assay [1] is 99.5% (inactive); in assay [2], 100% (inactive); in assay [3], 90.4% (inactive); in assay [4] (setting [7]) it was 106%; in assay [4] (setting [8]), 90.4%. The differential viability (reversal) in assay [4] (H69AR cells + 2 uM doxorubicin) is -15.3% (inactive). In addition, the inhibition in assay [5] is 0.66% (inactive); in assay [6], 24.5% (inactive).

As to `Cc1ccc(CCNC(=O)C2CCC(=O)N2C2CCCC2)cc1` (stereo unspecified), the viability is 79% (inactive) in assay [1]; 99.7% (inactive) in assay [2]; 94.9% (inactive) in assay [3]; 81.9% in assay [4] (setting [7]); 94.9% in assay [4] (setting [8]). In assay [4] (H69AR cells + 2 uM doxorubicin), the differential viability (reversal) is 13% (inactive). For the same compound, the inhibition in assay [5] was -2.08% (inactive); in assay [6] it was 0% (inactive).

Turning to `C1COC(NC(C2CC2)C2CC2)=N1`, the viability in assay [1] is 94% (inactive); in assay [2], 77.3% (inactive); in assay [3], 84.9% (inactive); in assay [4] (setting [7]), 79.6%; in assay [4] (setting [8]), 84.9%. For the same compound, in assay [4] (H69AR cells + 2 uM doxorubicin), the differential viability (reversal) was 5.27% (inactive). The inhibition in assay [5] was -1.3% (inactive); in assay [6] it was -5.17% (inactive).

On to `Cc1ccc(-c2nnc(SCC(=O)N3c4ccccc4NC(=O)C3(C)C)n2N)cc1`, for which the viability was 65% (inactive) in assay [1]; 105% (inactive) in assay [2]; 98% (inactive) in assay [3]; 91.5% in assay [4] (setting [7]); 98% in assay [4] (setting [8]). Also, in assay [4] (H69AR cells + 2 uM doxorubicin), the differential viability (reversal) was 6.49% (inactive). Further, the inhibition in assay [5] was -3.38% (inactive); in assay [6], 0.36% (inactive).

Turning to `COc1ccccc1CN1CC(C(=O)NCc2cccnc2)CC1=O` (stereo unspecified), the viability in assay [1] is 134% (inactive); in assay [2], 95.5% (inactive); in assay [3], 91.5% (inactive); in assay [4] (setting [7]), 89.2%; in assay [4] (setting [8]), 91.5%. For the same compound, the differential viability (reversal) in assay [4] (H69AR cells + 2 uM doxorubicin) was 2.3% (inactive). Besides, the inhibition was -2.99% (inactive) in assay [5] and 3.77% (inactive) in assay [6].

In the case of `COC(=O)c1cc(S(=O)(=O)N2CCOCC2)c(N2CCOCC2)cc1N1CCOCC1`, the viability in assay [1] was 124% (inactive); in assay [2], 102% (inactive); in assay [3], 85.5% (inactive); in assay [4] (setting [7]), 72.1%; in assay [4] (setting [8]), 85.5%. For the same compound, in assay [4] (H69AR cells + 2 uM doxorubicin), the differential viability (reversal) is 13.4% (inactive). Further, the inhibition in assay [5] was -0.14% (inactive); in assay [6], -2.91% (inactive).

The values above are taken from PubChem BioAssay.
